Experimental data reported in ChEMBL document CHEMBL1150340, “Synthesis of 5'-functionalized nucleosides: S-Adenosylhomocysteine analogues with the carbon-5' and sulfur atoms replaced by a vinyl or halovinyl unit” (Bioorg Med Chem, 2008).

Tests used:
[1] = biological target: Adenosylhomocysteinase (Homo sapiens) (UniProt P23526); experiment: Inhibition of human S-adenosyl-L-homocysteine hydrolase after 20 mins
[2] = biological target: Adenosylhomocysteinase (Homo sapiens) (UniProt P23526); experiment: Inhibition of human S-adenosyl-L-homocysteine hydrolase at 281 uM after 0.5 hrs
Procedure, shortened: (§1)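 Human AdoHcy hydrolase (204 nM) was preincubated with inhibitor in buffer A (50 mM, pH 7.2, 1 mM EDTA) at 22 °C, for 0.5 h or 4 h. Residual activity was then read in the synthetic direction: an aliquot was diluted into buffer A with 0.5 mM Ado and 0.5 mM Hcy, held 12 min at 37 °C, and stopped with HClO₄. Duplicates were averaged.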

[3] = biological target: Adenosylhomocysteinase (Homo sapiens) (UniProt P23526); experiment: Inhibition of human S-adenosyl-L-homocysteine hydrolase at 281 uM after 4 hrs; procedure, shortened: as §1

Chain of Adenosylhomocysteinase (Homo sapiens) (P23526 2-432 limits assumed): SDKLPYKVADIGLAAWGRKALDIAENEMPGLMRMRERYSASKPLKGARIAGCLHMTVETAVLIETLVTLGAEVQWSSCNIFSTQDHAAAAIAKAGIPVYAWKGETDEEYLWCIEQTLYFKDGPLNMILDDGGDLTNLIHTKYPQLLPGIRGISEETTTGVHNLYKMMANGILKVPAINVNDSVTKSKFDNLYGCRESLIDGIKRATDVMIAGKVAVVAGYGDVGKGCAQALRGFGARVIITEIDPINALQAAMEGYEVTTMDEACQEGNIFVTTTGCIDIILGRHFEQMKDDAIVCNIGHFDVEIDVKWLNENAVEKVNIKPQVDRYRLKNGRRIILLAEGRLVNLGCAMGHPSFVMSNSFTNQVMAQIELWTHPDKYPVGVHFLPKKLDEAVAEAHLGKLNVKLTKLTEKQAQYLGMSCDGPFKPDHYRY

| SMILES | inhibition [1] | inhibition [2] | inhibition [3] |
| --- | --- | --- | --- |
| CCOC(=O)/C=C/C=C\[C@H]1O[C@@H](n2cnc3c(N)ncnc32)[C@H](O)[C@@H]1O | 98.2% | – | – |
| COC(=O)CC/C=C\[C@H]1O[C@@H](n2cnc3c(N)ncnc32)[C@H](O)[C@@H]1O | – | 68.1% | – |
| CCOC(=O)CCC/C=C/[C@H]1O[C@@H](n2cnc3c(N)ncnc32)[C@H](O)[C@@H]1O | – | 81% | – |
| Nc1ncnc2c1ncn2[C@@H]1O[C@H](/C=C/CCCC(=O)O)[C@@H](O)[C@H]1O | – | 28.5% | 92.4% |
| CCOC(=O)CCC/C(F)=C\[C@H]1O[C@@H](n2cnc3c(N)ncnc32)[C@H](O)[C@@H]1O | – | 14.1% | – |
| Nc1ncnc2c1ncn2[C@@H]1O[C@H](/C=C(/F)CCCC(=O)O)[C@@H](O)[C@H]1O | – | 15.2% | 35.2% |
| CCOC(=O)/C=C/C=C/[C@H]1O[C@@H](n2cnc3c(N)ncnc32)[C@H](O)[C@@H]1O | 96.4% | – | – |
| Nc1ncnc2c1ncn2[C@@H]1O[C@H](/C=C\CCC(=O)O)[C@@H](O)[C@H]1O | – | 50.5% | 95.5% |
